Screens as filed in PubChem BioAssay.
CAL PDZ FP-1 – inhibitors of human CAL PDZ peptide binding; 330,000 tested, 0.02% active; Q9HD26; purified CAL PDZ, TMR-peptide fluorescence polarization, 1 h; inhibition, % at 20 µM;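 active = highest replicate inhibition of at least 40%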;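 note: plate controls were DMSO neutral control wells for no effect and unlabeled competitor peptide control wells for full effect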
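Assay system – tagged CAL PDZ protein CerCALP, purified · Timing – 1 h at RT · Compound – single point, 20 µM · Measured by – fluorescence polarization from S- and P-plane intensities, G-factor corrected · Evaluation – inhibition from polarization loss · Probe or stimulus – TMR reporter peptide T*-PRC34 · Buffer or medium – pH 7.4 phosphate-saline buffer, reducing agent, detergent, IgG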
CAL PDZ FP-2 – CAL PDZ (human) peptide binding inhibition; AID 602252; purified CAL PDZ, TMR-peptide fluorescence polarization, 1 h; Q9HD26; inhibition, % at 24.9 µM; 300,000 tested, 0.92% active;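 active = mean inhibition of at least 30% with at least half of replicates also reaching 30%; inconclusive = no clear call, values can overlap the other calls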;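 note: 0% = DMSO neutral control and 100% = excess unlabeled competitor peptide PRC23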
dFosB activator – enhances mouse delta FosB homodimer DNA binding; 340,000 tested, 0.99% active; activation, % at 25 µM; P13346; purified delta FosB, TAMRA-CDK5 oligo fluorescence polarization; percent of positive-control signal above neutral wells;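 active = mean activation above about 17%, with every replicate also reaching it, limit read from the data, passing the limit was not always enough; inconclusive = only one of the two conditions met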
Target sequence (P13346 whole entry, looked up): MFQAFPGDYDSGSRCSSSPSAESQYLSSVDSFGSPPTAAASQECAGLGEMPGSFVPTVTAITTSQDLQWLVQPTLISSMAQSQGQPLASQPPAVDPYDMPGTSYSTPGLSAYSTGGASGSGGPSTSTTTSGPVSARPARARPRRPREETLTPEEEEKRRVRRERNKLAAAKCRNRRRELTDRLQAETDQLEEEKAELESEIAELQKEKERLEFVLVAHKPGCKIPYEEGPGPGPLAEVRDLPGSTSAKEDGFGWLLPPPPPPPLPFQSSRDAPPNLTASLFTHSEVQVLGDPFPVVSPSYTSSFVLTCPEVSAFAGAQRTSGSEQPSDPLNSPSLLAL
SR-BI uptake up – activators of SR-BI mediated HDL lipid uptake; CHO ldlA[mSR-BI] cells, DiI-HDL uptake fluorescence, 3 h; 100 = double the neutral-control signal; activation, % at 12.5 µM; 320,000 tested, 0.096% active;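 active = mean replicate activation of at least 60% and every replicate at or above 60%; inconclusive = mean or all-replicate condition met, but not both; inactive = mean below 60% and not all replicates reaching 60%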;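 note: 0% = median plate neutral-control signal and 100% = twice that signal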
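Material – SR-BI-overexpressing, LDLR-lacking CHO cells · Medium – BSA-supplemented, HEPES-buffered Ham's F12, pH 7.4 · Doses – single concentration · Times – compound with DiI-HDL co-incubation, 3 h at 37 °C · Measured by – bottom-read fluorescence, 550/595 nm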
SR-BI DiI inh – inhibitors of mouse SR-BI mediated HDL lipid uptake; ldlA[mSR-BI] CHO cells, DiI-HDL uptake fluorescence, 3 h; Q61009; inhibition, % at 12.5 µM; AID 488896; 320,000 tested, 0.96% active;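 active = mean replicate inhibition of at least 70% and a set share of replicates each scoring 70 or more; inconclusive = meets just one of the two criteria; inactive = fails both criteria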;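 note: 0% = median of neutral control wells and 100% = median of positive control wells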
An asterisk follows results filed as active; ? = inconclusive; · = no result given. Rows were chosen to be rich in hits. Some 2.8% of all compounds tested hit in one or more screens of this group.

SMILES	CAL PDZ FP-1	CAL PDZ FP-2	dFosB activator	SR-BI uptake up	SR-BI DiI inh
COc1ccc(CCN2CC(C(=O)N(C)CC(=O)Nc3cccc(F)c3)CC2=O)cc1OC (stereo not drawn)	-3	-2	-8	7	-7
CCOC(=O)N1CCN(C(=O)c2ccc3c(c2)sc2nc(-c4ccc(OC)cc4)cn23)CC1	-1	38*	-3	-70	?
Cc1cc(C)cc(NC2=CC(=O)CC(c3ccco3)C2)c1 (stereo not drawn)	-1	·	2	-25	25
Fc1cccc(COc2ccccc2C(=S)N2CCCC2)c1	·	43*	-6	-12	12
COc1ccc(-c2oc(/N=C/N3CCOCC3)c(C#N)c2-c2ccc(OC)cc2)cc1	-1	1	-5	-72	72*
Cc1ccc(NC(=O)C2CCCN2C(=O)OCc2ccccc2)c(O)c1 (stereo not drawn)	-3	-8	-7	-3	3
O=C(OCc1csc(-c2ccccc2)n1)C1=NN(c2ccccc2)C(=O)CC1	0	31*	-10	10	-10
COCCn1c(SCC(=O)NCc2ccc3c(c2)OCO3)nnc1C(C)C	-3	3	-10	24	-24
CC1CN(C(=O)c2ccccc2OCc2ccc(Cl)cc2Cl)CC(C)O1 (stereo not drawn)	-3	-3	-9	·	0
O=C(O)c1ccc(N/N=C/c2cn(Cc3ccccc3F)c3ccccc23)cc1	-1	-4	-8	21	-21
Cc1nc(-c2ccccc2)nc2n[nH]c(N)c12	0	·	10	9	-9
CC1CCCCN1C(=O)C1CCCCN1S(=O)(=O)c1cccc([N+](=O)[O-])c1 (stereo not drawn)	6	-1	-4	6	-6
O=C(COc1ccc(-c2nnco2)cc1)N1CCN(S(=O)(=O)c2ccc3ccccc3c2)CC1	1	42*	?	3	-3
O=C(O)C(C(O)c1ccccc1)[n+]1ccccc1 (stereo not drawn)	0	-1	-3	10	-10
CCOc1ccc2c(c1)c(C(C)=O)c(C)n2-c1ccccc1	-2	-1	1	-74	74*
CCOCCc1nnc(NC(=O)CCC2CCCCC2)s1	-6	74*	2	19	-19
CCN1CCCC1CNc1ccc(S(C)(=O)=O)cc1[N+](=O)[O-] (stereo not drawn)	0	11	-2	·	·
CCN(C(=O)COC(=O)c1ccc([N+](=O)[O-])o1)C1CCCCC1	1	125*	1	16	-16
CCCOc1ccc(C(=O)O)cc1	1	77*	3	26	-26
CC1=C(C(=O)OCc2ccccc2)C(/C=C/c2ccccc2)NC(=S)N1 (stereo not drawn)	0	-6	1	-74	74*
CCOC(=O)c1c(C)n(-c2ccc(C)cc2)c2ccc(OCC(O)CNCCCO)cc12 (stereo not drawn)	-1	-8	9	-3	3
COc1ccc(/C(C)=N/NC(=O)c2ccc(CSc3cccc4cccnc34)cc2)cc1OC	-1	-1	-5	-90	90*
CCCCC(=O)Nc1ccc(Br)cn1	-1	-2	3	11	-11
CC1CCCC(C)N1CC(O)Cn1c2ccccc2c2ccccc21 (stereo not drawn)	1	-3	-5	·	·
CC1CN(C2CCN(S(=O)(=O)c3ccccc3)CC2)CC(C)O1 (stereo not drawn)	-1	-2	0	289*	-289
SMILES	CAL PDZ FP-1	CAL PDZ FP-2	dFosB activator	SR-BI uptake up	SR-BI DiI inh
C=CCn1c(O)c(N=NC(=O)CNC(=O)/C=C/c2ccc(OC)cc2)c2ccccc21	0	59*	-11	-15	15
COc1c(Cl)cc(Br)c(OC)c1C(=O)NC(=O)Nc1nc(C)cc(C)n1	-1	83*	3	-21	21
Cn1cc(S(=O)(=O)N2CCN(c3ccccc3F)CC2)c(=O)n(C)c1=O	0	-3	-3	3	-3
O=C(O)c1cccc(NC(=O)c2cccc(S(=O)(=O)Nc3cccc([N+](=O)[O-])c3)c2)c1	-2	96*	6	22	-22
C=CCOC(=O)C1=C(C)NC(C)=C(C(=O)OCC=C)C1c1ccc(C)o1	0	-6	-9	13	-13
CS(=O)(=O)c1ccc(-c2sc3cc4c(cc3c2C(=O)NN2CCOCC2)OCO4)cc1	-1	-1	2	11	-11
O=C(Nc1cccc(C(=O)O)c1)/C(=C/c1ccc([N+](=O)[O-])cc1)NC(=O)c1ccccc1	-2	·	-15	4	-4
CCCCNC(=S)N1CCN(C(c2ccccc2)c2ccccc2)CC1	0	45*	0	-22	22
Cc1nn(C)cc1S(=O)(=O)N1CCN(c2ccccc2)CC1	-2	2	2	9	-9
Cc1cnc(NC(=O)c2ccc3c(c2)C(=O)N(Cc2ccco2)C3=O)s1	0	-3	14	-44	44
Clc1ccc(-c2ccnc(Oc3ccc4ccccc4c3)n2)cc1	0	0	-2	13	-13
NC(=O)Cn1nc(-c2ccccc2)nc1-c1ccccc1	0	-3	4	·	·
O=C(Nc1ccc(-c2csc(Nc3ccc(Cl)cc3)n2)cc1)c1cc([N+](=O)[O-])cc(C(F)(F)F)c1	-1	-1	-2	-106	106*
N#C/C(=C/C1=C(N2CCOCC2)C(=C/c2ccc(Cl)cc2Cl)/CC1)C(=O)Nc1ccccc1F	0	-6	5	-74	74*
O=C(N/N=C/c1ccc(OC(=O)c2cccc(Br)c2)cc1)c1cccnc1	-2	0	27*	·	·
O=C(Nc1ccc(N2CCCC2)cc1)c1cccc(F)c1	-1	6	19*	-36	36
CC(=O)c1cccc(NS(=O)(=O)c2cc3c(cc2C)N(C(C)=O)CCO3)c1	-2	0	-5	10	-10
O=C(Nc1c(F)cc(F)cc1Br)c1cc(-c2ccc(O)cc2)on1	-1	-2	-2	-43	43
COc1ccccc1NC(=O)c1cc(C(=O)Nc2ccccc2OC)cc([N+](=O)[O-])c1	-1	-1	8	-27	27
COc1ccc(-c2[nH]n(-c3ccc([N+](=O)[O-])cc3)c(=O)c2C=NCC2CCCO2)cc1 (stereo not drawn)	1	-8	-3	-82	82*
O=C(CCn1c(=S)[nH]c2cc3c(cc2c1=O)OCO3)NCc1ccccc1Cl	-2	-2	35*	4	-4
COc1ccc(-c2cc(=O)oc3c(C)c(OC(C)C(=O)NCc4ccccn4)ccc23)cc1 (stereo not drawn)	0	-1	-6	-77	77*
Cc1ccc(C)c(NC(=O)CN(C)C(=O)CC2OC(=O)c3ccccc32)c1 (stereo not drawn)	0	8	-11	-1	1
CCc1ccc(N2C(=O)CC(N3CCN(Cc4ccc5c(c4)OCO5)CC3)C2=O)cc1 (stereo not drawn)	-1	85*	-6	9	-9
O=C(c1oc2ccccc2c1N1CCCCC1)N1CCCCC1	·	-5	-7	-78	78*
